ChEMBL document CHEMBL4266041, “Hydroxybiphenylamide GroEL/ES Inhibitors Are Potent Antibacterials against Planktonic and Biofilm Forms of Staphylococcus aureus” (J Med Chem, 2018)

tested on: not listed separately; assay: Inhibition of refolded MDH (unknown origin) preincubated with Escherichia coli GroEL/GroES for 45 mins in absence of compound followed by compound addition and measured for 20 to 35 mins by spectrometric analysis; details: not given

SMILES	IC50
COc1c(Br)cc(Br)cc1C(=O)Nc1ccc(Sc2nc3ccccc3s2)cc1	> 63 µM
COc1c(Br)cccc1C(=O)Nc1ccccc1	> 63 µM
COc1c(Br)cccc1C(=O)Nc1cccc(Cl)c1	> 63 µM
COc1ccc(Br)cc1C(=O)Nc1cccc(Cl)c1	> 63 µM

biological target: T1, E. coli GroEL/ES (Escherichia coli, UniProt P0A6F5); assay: Inhibition of Escherichia coli GroEL expressed in Escherichia coli DH5alpha/Escherichia coli GroES expressed in Escherichia coli BL21 (DE3) assessed as reduction in GroEL/GroES-mediated denatured rhodanese refolding after 45 mins by spectrometric analysis; details: not given
T1 sequence (P0A6F5 whole entry, looked up): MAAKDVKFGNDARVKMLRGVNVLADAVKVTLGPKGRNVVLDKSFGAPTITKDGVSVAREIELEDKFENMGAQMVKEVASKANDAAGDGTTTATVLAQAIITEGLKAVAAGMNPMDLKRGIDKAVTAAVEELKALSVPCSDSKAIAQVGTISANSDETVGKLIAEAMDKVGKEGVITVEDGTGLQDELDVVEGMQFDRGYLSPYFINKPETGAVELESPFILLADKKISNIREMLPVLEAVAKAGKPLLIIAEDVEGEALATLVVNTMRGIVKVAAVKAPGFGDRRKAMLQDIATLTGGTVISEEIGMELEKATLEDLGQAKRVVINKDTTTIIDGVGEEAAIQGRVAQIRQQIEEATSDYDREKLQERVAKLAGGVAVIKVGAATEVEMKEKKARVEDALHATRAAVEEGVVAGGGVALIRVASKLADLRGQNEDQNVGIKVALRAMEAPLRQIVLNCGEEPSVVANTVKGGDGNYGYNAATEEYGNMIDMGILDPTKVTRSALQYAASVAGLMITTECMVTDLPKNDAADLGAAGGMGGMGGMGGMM
Summary of the method: (§1)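 Uses E. coli GroEL/ES with a denatured MDH or rhodanese reporter. GroEL first forms a binary complex with the denatured reporter. Refolding is started by adding ATP and GroES, then reporter enzyme activity is read. DMSO is the negative control. IC50 values from replicate curves are log-averaged after ROUT outlier screening.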

SMILES	IC50
COc1c(Br)cc(Br)cc1C(=O)Nc1ccc(Sc2nc3ccccc3s2)cc1	> 100 µM
COc1c(Br)cccc1C(=O)Nc1ccccc1	> 100 µM
COc1c(Br)cccc1C(=O)Nc1cccc(Cl)c1	> 100 µM
COc1ccc(Br)cc1C(=O)Nc1cccc(Cl)c1	> 100 µM

biological target: T2, Thiosulfate sulfurtransferase (Homo sapiens, UniProt Q16762); assay: Inhibition of refolded rhodanese (unknown origin) preincubated with Escherichia coli GroEL/GroES for 60 mins in absence of compound followed by compound addition by spectrometric analysis; details: not given
T2 sequence (Q16762 whole entry): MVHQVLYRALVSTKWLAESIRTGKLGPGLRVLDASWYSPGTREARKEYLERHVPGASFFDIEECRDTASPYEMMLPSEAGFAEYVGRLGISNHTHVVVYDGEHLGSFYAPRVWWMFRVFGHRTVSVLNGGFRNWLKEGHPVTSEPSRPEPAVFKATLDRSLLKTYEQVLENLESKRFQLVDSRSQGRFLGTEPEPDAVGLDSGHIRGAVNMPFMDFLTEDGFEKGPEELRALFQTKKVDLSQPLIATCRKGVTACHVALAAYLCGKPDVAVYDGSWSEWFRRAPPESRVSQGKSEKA

SMILES	IC50
COc1c(Br)cc(Br)cc1C(=O)Nc1ccc(Sc2nc3ccccc3s2)cc1	> 100 µM
COc1c(Br)cccc1C(=O)Nc1ccccc1	> 100 µM
COc1c(Br)cccc1C(=O)Nc1cccc(Cl)c1	> 100 µM
COc1ccc(Br)cc1C(=O)Nc1cccc(Cl)c1	> 100 µM

tested on: Klebsiella pneumoniae; assay: Antibacterial activity against Klebsiella pneumoniae ATCC 13883 after 6 to 8 hrs by bacterial proliferation assay; assay type: functional, organism-based; details: not given
Summary of the method: (§2)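 Bacterial growth inhibition in liquid culture. The highest concentration tested was 100 µM. The mean was back-calculated from the average log value. Values above the top concentration were set 0.1 log unit higher.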

SMILES	EC50
COc1c(Br)cc(Br)cc1C(=O)Nc1ccc(Sc2nc3ccccc3s2)cc1	> 100 µM
COc1c(Br)cccc1C(=O)Nc1ccccc1	> 100 µM
COc1c(Br)cccc1C(=O)Nc1cccc(Cl)c1	> 100 µM
COc1ccc(Br)cc1C(=O)Nc1cccc(Cl)c1	> 100 µM

tested on: HEK293; assay: Cytotoxicity against HEK293 cells assessed as reduction in cell viability after 48 hrs by Alamar Blue reporter assay; details: human, hek293, 48 h

SMILES	CC50
COc1c(Br)cc(Br)cc1C(=O)Nc1ccc(Sc2nc3ccccc3s2)cc1	> 100 µM
COc1c(Br)cccc1C(=O)Nc1ccccc1	> 100 µM
COc1c(Br)cccc1C(=O)Nc1cccc(Cl)c1	> 100 µM
COc1ccc(Br)cc1C(=O)Nc1cccc(Cl)c1	> 100 µM

tested on: Staphylococcus aureus; assay: Antibacterial activity against Staphylococcus aureus ATCC 25923 after 6 to 8 hrs by bacterial proliferation assay; assay type: functional, organism-based; details: not given

SMILES	EC50
COc1c(Br)cc(Br)cc1C(=O)Nc1ccc(Sc2nc3ccccc3s2)cc1	> 100 µM
COc1c(Br)cccc1C(=O)Nc1ccccc1	> 100 µM
COc1c(Br)cccc1C(=O)Nc1cccc(Cl)c1	> 100 µM
COc1ccc(Br)cc1C(=O)Nc1cccc(Cl)c1	> 100 µM

tested on: Enterococcus faecium; assay: Antibacterial activity against Enterococcus faecium ATCC 19434 after 24 hrs by bacterial proliferation assay; assay type: functional, organism-based; details: ATCC 19434, 24 h

SMILES	EC50
COc1c(Br)cc(Br)cc1C(=O)Nc1ccc(Sc2nc3ccccc3s2)cc1	> 100 µM
COc1c(Br)cccc1C(=O)Nc1ccccc1	> 100 µM
COc1c(Br)cccc1C(=O)Nc1cccc(Cl)c1	> 100 µM
COc1ccc(Br)cc1C(=O)Nc1cccc(Cl)c1	> 100 µM

tested on: Staphylococcus aureus; assay: Antibacterial activity against methicillin-resistant Staphylococcus aureus ATCC BAA-44 after 6 to 8 hrs by bacterial proliferation assay; assay type: functional, organism-based; details: Staphylococcus aureus, ATCC BAA-44

SMILES	EC50
COc1c(Br)cc(Br)cc1C(=O)Nc1ccc(Sc2nc3ccccc3s2)cc1	> 100 µM
COc1c(Br)cccc1C(=O)Nc1ccccc1	> 100 µM
COc1c(Br)cccc1C(=O)Nc1cccc(Cl)c1	> 100 µM
COc1ccc(Br)cc1C(=O)Nc1cccc(Cl)c1	> 100 µM

tested on: Enterobacter cloacae; assay: Antibacterial activity against Enterobacter cloacae subsp. cloacae ATCC 13047 after 24 hrs by bacterial proliferation assay; assay type: functional, organism-based; details: subsp. cloacae ATCC 13047, 24 h; summary of the method: as §2

SMILES	EC50
COc1c(Br)cc(Br)cc1C(=O)Nc1ccc(Sc2nc3ccccc3s2)cc1	> 100 µM
COc1c(Br)cccc1C(=O)Nc1ccccc1	> 100 µM
COc1c(Br)cccc1C(=O)Nc1cccc(Cl)c1	> 100 µM
COc1ccc(Br)cc1C(=O)Nc1cccc(Cl)c1	> 100 µM

biological target: HSP60/HSP10 (Homo sapiens, UniProt P10809); assay: Inhibition of human N-terminal octa-His-tagged HSP60 expressed in Escherichia coli Rosetta(DE3) pLysS/human HSP10 expressed in Escherichia coli Rosetta(DE3) assessed as reduction in HSP60/HSP10-mediated denatured MDH refolding after 40 to 60 mins by spectrometric analysis; details: not given
Sequence (P10809 whole entry): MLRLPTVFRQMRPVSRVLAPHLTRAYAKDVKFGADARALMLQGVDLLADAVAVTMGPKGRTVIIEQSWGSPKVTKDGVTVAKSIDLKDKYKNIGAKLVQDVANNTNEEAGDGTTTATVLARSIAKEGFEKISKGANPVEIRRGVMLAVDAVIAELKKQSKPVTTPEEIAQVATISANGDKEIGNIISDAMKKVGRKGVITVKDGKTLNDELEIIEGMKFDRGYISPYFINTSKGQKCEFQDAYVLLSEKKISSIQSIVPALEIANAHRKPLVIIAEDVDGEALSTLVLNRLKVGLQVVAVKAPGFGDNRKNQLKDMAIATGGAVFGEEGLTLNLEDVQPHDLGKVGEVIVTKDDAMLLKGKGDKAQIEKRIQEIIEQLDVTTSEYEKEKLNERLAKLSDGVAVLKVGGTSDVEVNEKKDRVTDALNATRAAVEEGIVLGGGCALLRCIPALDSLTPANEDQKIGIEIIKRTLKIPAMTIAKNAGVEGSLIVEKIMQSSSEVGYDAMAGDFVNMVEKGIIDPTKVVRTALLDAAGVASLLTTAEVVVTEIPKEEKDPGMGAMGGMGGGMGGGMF
Sequence (P61604 whole entry, further chain): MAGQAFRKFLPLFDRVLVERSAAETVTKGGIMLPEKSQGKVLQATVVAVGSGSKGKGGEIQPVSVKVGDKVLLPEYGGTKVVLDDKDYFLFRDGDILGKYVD
Summary of the method: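 Human HSP60/10 refolding of denatured MDH, run the same way as the GroEL/ES-dMDH assay. A binary complex of chaperonin and denatured MDH is formed, and refolding is started with ATP and HSP10. MDH activity is the read-out. DMSO is the negative control. IC50 values from replicate curves are log-averaged after ROUT outlier screening.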

SMILES	IC50
COc1c(Br)cc(Br)cc1C(=O)Nc1ccc(Sc2nc3ccccc3s2)cc1	> 100 µM
COc1c(Br)cccc1C(=O)Nc1ccccc1	> 100 µM
COc1c(Br)cccc1C(=O)Nc1cccc(Cl)c1	> 100 µM
COc1ccc(Br)cc1C(=O)Nc1cccc(Cl)c1	> 100 µM

tested on: Acinetobacter baumannii; assay: Antibacterial activity against Acinetobacter baumannii ATCC 19606 after 24 hrs by bacterial proliferation assay; assay type: functional, organism-based; details: ATCC 19606 = CIP 70.34 = JCM 6841, 24 h; summary of the method: as §2

SMILES	EC50
COc1c(Br)cc(Br)cc1C(=O)Nc1ccc(Sc2nc3ccccc3s2)cc1	> 100 µM
COc1c(Br)cccc1C(=O)Nc1ccccc1	> 100 µM
COc1c(Br)cccc1C(=O)Nc1cccc(Cl)c1	> 100 µM
COc1ccc(Br)cc1C(=O)Nc1cccc(Cl)c1	> 100 µM

biological target: T1, E. coli GroEL/ES; assay: Inhibition of Escherichia coli GroEL expressed in Escherichia coli DH5alpha/Escherichia coli GroES expressed in Escherichia coli BL21 (DE3) assessed as reduction in GroEL/GroES-mediated denatured MDH refolding after 20 to 40 mins by spectrometric analysis; details: not given; summary of the method: as §1

SMILES	IC50
COc1c(Br)cc(Br)cc1C(=O)Nc1ccc(Sc2nc3ccccc3s2)cc1	> 100 µM
COc1c(Br)cccc1C(=O)Nc1ccccc1	> 100 µM
COc1c(Br)cccc1C(=O)Nc1cccc(Cl)c1	> 100 µM
COc1ccc(Br)cc1C(=O)Nc1cccc(Cl)c1	> 100 µM

tested on: Pseudomonas aeruginosa; assay: Antibacterial activity against Pseudomonas aeruginosa ATCC 10145 after 24 hrs by bacterial proliferation assay; assay type: functional, organism-based; details: ATCC 10145, 24 h; summary of the method: as §2

SMILES	EC50
COc1c(Br)cc(Br)cc1C(=O)Nc1ccc(Sc2nc3ccccc3s2)cc1	> 100 µM
COc1c(Br)cccc1C(=O)Nc1ccccc1	> 100 µM
COc1c(Br)cccc1C(=O)Nc1cccc(Cl)c1	> 100 µM
COc1ccc(Br)cc1C(=O)Nc1cccc(Cl)c1	> 100 µM

tested on: not listed separately; assay: Cytotoxicity against human THLE3 cells assessed as reduction in cell viability after 48 hrs by Alamar Blue reporter assay; details: 48 h

SMILES	CC50
COc1c(Br)cc(Br)cc1C(=O)Nc1ccc(Sc2nc3ccccc3s2)cc1	> 100 µM
COc1c(Br)cccc1C(=O)Nc1ccccc1	> 100 µM
COc1c(Br)cccc1C(=O)Nc1cccc(Cl)c1	> 100 µM
COc1ccc(Br)cc1C(=O)Nc1cccc(Cl)c1	94 µM
